ChEMBL document CHEMBL1154078, “Synthesis of novel purine nucleosides towards a selective inhibition of human butyrylcholinesterase” (Bioorg Med Chem, 2009)
The source made the active and inactive calls. No cut-off for these calls is given here.

Key:
Cholinesterase [1] = molecular target: T1, Cholinesterase (Homo sapiens, UniProt P06276); test: Inhibition of BChE in human serum assessed as hydrolysis of butyrylthiocholine by Ellman's method; format: cell-free
Outline: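 Human serum BChE (0.44 U/mL solution) in 0.1 M phosphate buffer pH 8.0 with S-butyrylthiocholine iodide and DTNB. Absorbance at 410 nm followed kinetically for 4 min at 30 °C, at least four replicates. IC50 obtained by non-linear regression of the dose–response, given as mean ± SEM.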

Cholinesterase [2] = molecular target: T1, Cholinesterase; test: Inhibition of BChE in human serum assessed as hydrolysis of butyrylthiocholine at 100 ug/mL by Ellman's method; format: cell-free
Outline: (§1)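 Human serum BChE (0.44 U/mL solution) in 0.1 M phosphate buffer pH 8.0 with S-butyrylthiocholine iodide and DTNB. Absorbance at 410 nm followed kinetically for 4 min at 30 °C, at least four replicates. Inhibition % = 100 − 100·V/V_max, where V_max comes from blanks without inhibitor; one-sided t-test. IC50 obtained by non-linear regression of the dose–response, given as mean ± SEM.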

Cholinesterase [3] = molecular target: T1, Cholinesterase; test: Inhibition of BChE in human serum assessed as hydrolysis of butyrylthiocholine at 10 ug/mL by Ellman's method; outline: as §1
Cholinesterase [4] = molecular target: T1, Cholinesterase; test: Inhibition of BChE in human serum assessed as hydrolysis of butyrylthiocholine at 1 ug/mL by Ellman's method; format: cell-free; outline: as §1
[5] = molecular target: T2, Acetylcholinesterase (Bos taurus) (UniProt P23795); test: Inhibition of AChE in bovine erythrocytes assessed as hydrolysis of acetylthiocholine by Ellman's method
T2 sequence (whole entry): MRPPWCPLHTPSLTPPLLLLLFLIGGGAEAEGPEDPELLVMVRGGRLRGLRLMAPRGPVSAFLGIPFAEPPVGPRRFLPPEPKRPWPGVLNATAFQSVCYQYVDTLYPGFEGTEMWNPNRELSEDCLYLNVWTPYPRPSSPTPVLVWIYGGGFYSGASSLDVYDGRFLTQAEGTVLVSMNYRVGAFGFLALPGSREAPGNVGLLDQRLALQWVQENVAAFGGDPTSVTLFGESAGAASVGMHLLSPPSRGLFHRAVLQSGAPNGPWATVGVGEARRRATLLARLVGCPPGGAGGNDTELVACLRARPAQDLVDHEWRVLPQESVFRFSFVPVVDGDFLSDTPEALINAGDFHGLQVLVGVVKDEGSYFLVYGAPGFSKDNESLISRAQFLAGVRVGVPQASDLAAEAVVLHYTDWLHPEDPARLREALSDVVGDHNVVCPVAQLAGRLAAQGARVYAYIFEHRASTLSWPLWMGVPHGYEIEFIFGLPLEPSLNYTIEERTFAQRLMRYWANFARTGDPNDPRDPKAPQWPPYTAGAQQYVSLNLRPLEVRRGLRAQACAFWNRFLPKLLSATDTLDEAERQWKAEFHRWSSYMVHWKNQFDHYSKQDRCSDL
Outline: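 Bovine erythrocyte AChE (1.32 U/mL solution) in 0.1 M phosphate buffer pH 8.0 with acetylthiocholine iodide and DTNB. Yellow product read kinetically at 410 nm for 4 min at 30 °C. Rates compared with no-inhibitor V_max; inhibition % = 100 − 100·V/V_max. At least four replicates. One-sided t-test against 0% inhibition.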

[6] = Cytotoxicity against human A549 cells assessed as cell viability at 2000 ug/mL after 24 hrs by MTT assay relative to control; format: cell-based; conditions: read-out: Activity
Outline: (§2)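 A549 cells seeded, left 24 h to attach, then exposed to compound for 24 h. Hydrogen peroxide served as positive control and pure solvent as negative control. At 48 h of culture, MTT added to a final concentration of 0.5 mg/mL and incubated 3 h. Medium removed, cells washed twice, formazan dissolved in DMSO with shaking for 20 min at room temperature.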

[7] = Cytotoxicity against human A549 cells assessed as cell viability at 200 ug/mL after 24 hrs by MTT assay relative to control; format: cell-based; conditions: read-out: Activity; outline: as §2
[8] = Cytotoxicity against human A549 cells assessed as cell viability at 20 ug/mL after 24 hrs by MTT assay relative to control; format: cell-based; conditions: read-out: Activity; outline: as §2
[9] = Cytotoxicity against human A549 cells assessed as cell viability at 2 ug/mL after 24 hrs by MTT assay relative to control; format: cell-based; conditions: read-out: Activity; outline: as §2
[10] = Cytotoxicity against human A549 cells assessed as cell viability at 0.2 ug/mL after 24 hrs by MTT assay relative to control; format: cell-based; conditions: read-out: Activity; outline: as §2
Cholinesterase [11] = molecular target: T1, Cholinesterase; test: Inhibition of BChE in human serum assessed as hydrolysis of butyrylthiocholine at 0.1 ug/mL by Ellman's method; outline: as §1
[12] = Cytotoxicity against human A549 cells assessed as cell viability at 100 ug/mL after 24 hrs by MTT assay relative to control; format: cell-based; conditions: read-out: Activity
Outline: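 A549 cells seeded, allowed to attach 24 h, then exposed to compound for 24 h; hydrogen peroxide positive control, solvent negative control. MTT added at 48 h of culture (final 0.5 mg/mL), 3 h incubation, cells washed twice, formazan dissolved in DMSO with 20 min shaking at room temperature; viable, metabolically active cells quantified.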

Cholinesterase [13] = molecular target: T1, Cholinesterase; test: Inhibition of BChE in human serum assessed as hydrolysis of butyrylthiocholine at 0.01 ug/mL by Ellman's method; format: cell-free; outline: as §1

T1 sequence (P06276 whole entry): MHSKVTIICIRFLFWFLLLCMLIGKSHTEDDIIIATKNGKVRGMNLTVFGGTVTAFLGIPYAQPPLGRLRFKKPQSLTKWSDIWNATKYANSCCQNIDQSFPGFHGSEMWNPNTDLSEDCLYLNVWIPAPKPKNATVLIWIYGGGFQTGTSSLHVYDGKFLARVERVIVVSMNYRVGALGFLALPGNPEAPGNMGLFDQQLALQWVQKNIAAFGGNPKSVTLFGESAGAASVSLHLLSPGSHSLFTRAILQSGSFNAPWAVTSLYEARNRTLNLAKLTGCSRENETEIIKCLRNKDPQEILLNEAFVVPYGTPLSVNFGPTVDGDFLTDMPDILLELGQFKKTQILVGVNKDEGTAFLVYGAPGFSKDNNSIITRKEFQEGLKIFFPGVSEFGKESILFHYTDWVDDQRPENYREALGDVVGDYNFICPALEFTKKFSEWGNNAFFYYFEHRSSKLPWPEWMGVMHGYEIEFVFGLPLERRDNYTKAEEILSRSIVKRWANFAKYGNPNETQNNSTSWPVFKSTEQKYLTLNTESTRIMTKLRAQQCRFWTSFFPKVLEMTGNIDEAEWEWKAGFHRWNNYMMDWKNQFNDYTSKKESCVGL

| SMILES | IC50 (Cholinesterase [1]) [µM] | inhibition (Cholinesterase [2]) [%] | inhibition (Cholinesterase [3]) [%] | inhibition (Cholinesterase [4]) [%] | inhibition [5] | viability at 24 h, 2000 ug/mL [6] [%] | viability at 24 h, 200 ug/mL [7] [%] | viability at 24 h, 20 ug/mL [8] [%] | viability at 24 h, 2 ug/mL [9] [%] | viability at 24 h, 0.2 ug/mL [10] [%] | inhibition (Cholinesterase [11]) [%] | viability at 24 h, 100 ug/mL [12] [%] | inhibition (Cholinesterase [13]) [%] |
| --- | --- | --- | --- | --- | --- | --- | --- | --- | --- | --- | --- | --- | --- |
| CO[C@H]1O[C@@H]([C@@H](N=[N+]=[N-])C(=O)OCc2ccccc2)[C@@H](OCc2ccccc2)[C@@]2(OCc3ccccc3)[C@@H](OCc3ccccc3)CO[C@@H]12 | 13.4 | 98 | 73 | 14 | inactive | 16 | 64.2 | 63.6 | 76.2 | 90.5 | – | – | – |
| CC(=O)Nc1nc(Cl)c2ncn([C@@H]3O[C@H](COC(C)=O)[C@@H](OCc4ccccc4)[C@@]4(OCc5ccccc5)[C@@H](OCc5ccccc5)CO[C@@H]34)c2n1 | – | 48 | 11 | – | inactive | – | – | – | – | – | – | – | – |
| COC(=O)[C@H](N=[N+]=[N-])[C@@H]1O[C@@H](n2cnc3nc(NC(C)=O)nc(Cl)c32)[C@@H]2OC[C@H](OCc3ccccc3)[C@]2(OCc2ccccc2)[C@@H]1OCc1ccccc1 | – | – | – | – | inactive | 21.3 | 52.3 | 69.3 | 99.9 | 103 | – | – | – |
| C=C[C@@H](O)[C@@H]1O[C@H](OC)[C@@H]2OC[C@H](OCc3ccccc3)[C@]2(OCc2ccccc2)[C@@H]1OCc1ccccc1 | 50 | 73 | 23 | – | inactive | – | – | – | – | – | – | – | – |
| CO[C@H]1O[C@@H]([C@H](O)C(=O)OCc2ccccc2)[C@@H](OCc2ccccc2)[C@@]2(OCc3ccccc3)[C@@H](OCc3ccccc3)CO[C@@H]12 | 133 | 55 | 8 | – | inactive | – | – | – | – | – | – | – | – |
| CCN(C)C(=O)Oc1cccc([C@H](C)N(C)C)c1 [RIVASTIGMINE] | – | 100 | 100 | 100 | inactive | – | – | – | – | – | 76 | 89 | – |
| CO[C@H]1O[C@H](COC(=O)c2ccccc2)[C@@H](OC(=O)c2ccccc2)[C@@]2(OC(=O)c3ccccc3)[C@@H](OC(=O)c3ccccc3)CO[C@@H]12 | – | 7 | – | – | inactive | – | – | – | – | – | – | – | – |
| CO[C@H]1O[C@H](COC(C)=O)[C@@H](OC(C)=O)[C@@]2(OC(C)=O)[C@@H](OC(C)=O)CO[C@@H]12 | – | < 5 | – | – | inactive | – | – | – | – | – | – | – | – |
| C=C[C@H](O)[C@@H]1O[C@H](OC)[C@@H]2OC[C@H](OCc3ccccc3)[C@]2(OCc2ccccc2)[C@@H]1OCc1ccccc1 | 31 | 76 | 54 | 4 | inactive | – | – | – | – | – | – | – | – |
| CC(=O)Nc1nc(Cl)c2c(ncn2[C@@H]2O[C@H](COC(C)=O)[C@@H](OCc3ccccc3)[C@@]3(OCc4ccccc4)[C@@H](OCc4ccccc4)CO[C@@H]23)n1 | 0.76 | 84 | 85 | 70 | inactive | – | – | – | – | – | 20 | – | – |
| CC(=O)Nc1nc(Cl)c2c(ncn2[C@@H]2O[C@@H]([C@H](N=[N+]=[N-])C(=O)OCc3ccccc3)[C@@H](OCc3ccccc3)[C@@]3(OCc4ccccc4)[C@@H](OCc4ccccc4)CO[C@@H]23)n1 | 22 | 81 | 34 | 9 | inactive | 7.32 | 51.3 | 46.9 | 82.2 | 88.5 | – | – | – |
| CO[C@H]1O[C@@H]([C@H](N=[N+]=[N-])C(=O)OCc2ccccc2)[C@@H](OCc2ccccc2)[C@@]2(OCc3ccccc3)[C@@H](OCc3ccccc3)CO[C@@H]12 | 4.2 | 91 | 64 | 36 | inactive | 25 | 47.9 | 73.9 | 71.2 | 90.2 | 15 | – | – |
| CO[C@H]1O[C@H](CO)[C@@H](OCc2ccccc2)[C@@]2(OCc3ccccc3)[C@@H](OCc3ccccc3)CO[C@@H]12 | 148 | 60 | < 5 | – | inactive | – | – | – | – | – | – | – | – |
| CC(=O)Nc1nc(Cl)c2c(ncn2[C@@H]2O[C@@H]([C@@H](N=[N+]=[N-])C(=O)OCc3ccccc3)[C@@H](OCc3ccccc3)[C@@]3(OCc4ccccc4)[C@@H](OCc4ccccc4)CO[C@@H]23)n1 | 0.14 | 91 | 79 | 77 | inactive | – | – | – | – | – | 63 | – | 10 |
| CO[C@H]1O[C@@H]([C@@H](O)C(=O)OCc2ccccc2)[C@@H](OCc2ccccc2)[C@@]2(OCc3ccccc3)[C@@H](OCc3ccccc3)CO[C@@H]12 | 16.1 | 95 | 56 | 7 | inactive | 36 | 63.6 | 67.2 | 81.6 | 91.9 | – | – | – |
| CO[C@H]1O[C@H](CO)[C@@H](O)[C@@]2(O)[C@@H](O)CO[C@@H]12 | – | < 5 | – | – | inactive | – | – | – | – | – | – | – | – |
| COC(=O)[C@@H](N=[N+]=[N-])[C@@H]1O[C@@H](n2cnc3nc(NC(C)=O)nc(Cl)c32)[C@@H]2OC[C@H](OCc3ccccc3)[C@]2(OCc2ccccc2)[C@@H]1OCc1ccccc1 | – | – | – | – | inactive | 15.1 | 19.5 | 40.8 | 77.7 | 103 | – | – | – |
